Positions of bridges follow the written chain, without caps; N, C: chain ends. Non-standard residues stand in square brackets, D forms with d. Residues, ends and D or L forms follow the SMILES beside them. ξ: configuration not given here. Nva = CCC[C@H](N)C(=O)O; ξA = CC(N)C(=O)O
What was measured:
[1] = molecular target: T1, Atrial natriuretic peptide receptor 3 (Homo sapiens) (UniProt P17342); assay: Binding affinity for non-vasorelaxant receptor by competitive displacement of [125I]-AP(103-126) from rabbit lung membranes; assay type: tissue-based; conditions: Oryctolagus cuniculus, Membrane, target entry is the homologue from another species
T1 sequence (whole entry): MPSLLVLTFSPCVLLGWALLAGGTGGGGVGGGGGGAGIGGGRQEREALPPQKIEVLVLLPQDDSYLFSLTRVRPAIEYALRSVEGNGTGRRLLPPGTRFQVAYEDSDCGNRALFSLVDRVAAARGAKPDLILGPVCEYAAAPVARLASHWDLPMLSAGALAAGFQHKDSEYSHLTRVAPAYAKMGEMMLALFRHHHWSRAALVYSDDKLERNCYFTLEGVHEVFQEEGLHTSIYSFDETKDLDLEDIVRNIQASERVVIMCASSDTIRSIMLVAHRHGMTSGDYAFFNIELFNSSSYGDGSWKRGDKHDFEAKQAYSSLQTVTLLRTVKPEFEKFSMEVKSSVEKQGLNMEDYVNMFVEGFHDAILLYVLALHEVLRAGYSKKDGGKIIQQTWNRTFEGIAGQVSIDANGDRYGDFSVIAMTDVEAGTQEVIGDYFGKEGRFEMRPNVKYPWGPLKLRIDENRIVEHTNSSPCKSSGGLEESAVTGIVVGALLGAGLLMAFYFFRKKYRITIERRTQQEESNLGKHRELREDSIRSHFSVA

[2] = molecular target: Atrial natriuretic peptide receptor (Homo sapiens) (UniProt P20594+P16066+P17342); assay: Selectivity factor, ratio of NVR and VR relative binding potency; assay type: protein assay; conditions: Oryctolagus cuniculus
Oryctolagus cuniculus = species: Oryctolagus cuniculus; assay: Binding affinity for vasorelaxant receptor by competitive displacement of [125I]-AP(103-126) from rabbit lung membranes; assay type: tissue-based; conditions: Membrane
[3] = Apparent binding constant for vasorelaxant subclass of receptors; design: species or system Oryctolagus cuniculus
Procedure, shortened: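 Competitive binding assay on rabbit lung membranes, using atrial peptide analogues.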

Relative potency [1]	Ratio [2]	Relative potency (Oryctolagus cuniculus)	Ki [3] [nM]	Compound
0.63	485	0.0013		CC[C@H](C)[C@@H]1NC(=O)[C@H](CCCN=C(N)N)NC(=O)[C@H](CC(=O)O)NC(=O)[C@H]([C@@H](C)CC)NC(=O)[C@H](CCCN=C(N)N)NC(=O)[C@@H](NC(=O)CNC(=O)[C@H](Cc2ccccc2)NC(=O)[C@H](C)NC(=O)[C@H](CO)NC(=O)[C@@H](N)CO)CSSC[C@@H](C(=O)NCC(=O)N[C@@H](CC(C)C)C(=O)NCC(=O)N[C@@H](C)C(=O)N[C@@H](CC(N)=O)C(=O)N[C@@H](CO)C(=O)N[C@@H](Cc2ccccc2)C(=O)N[C@@H](CCCN=C(N)N)C(N)=O)NC(=O)[C@H](CCC(N)=O)NC(=O)[C@H](C)NC(=O)CNC1=O (H-SSAFGCRIDRIGAQCGLGANSFR-NH2; disulfide 6-15)
0.59	369	0.0016		CC[C@H](C)[C@@H]1NC(=O)[C@H](CCCN=C(N)N)NC(=O)[C@H](CC(=O)O)NC(=O)[C@H]([C@@H](C)CC)NC(=O)[C@H](CCCN=C(N)N)NC(=O)[C@@H](NC(=O)CNC(=O)[C@H](Cc2ccccc2)NC(=O)[C@H](CSC)NC(=O)[C@H](CO)NC(=O)[C@@H](N)CO)CSSC[C@@H](C(=O)NCC(=O)N[C@@H](CC(C)C)C(=O)NCC(=O)N[C@@H](CSC)C(=O)N[C@@H](CC(N)=O)C(=O)N[C@@H](CO)C(=O)N[C@@H](Cc2ccccc2)C(=O)N[C@@H](CCCN=C(N)N)C(N)=O)NC(=O)[C@H](CCC(N)=O)NC(=O)[C@H](C)NC(=O)CNC1=O (H-SSC(Me)FGCRIDRIGAQCGLGC(Me)NSFR-NH2; disulfide 6-15)
1.3	118	0.011	7.4	CC[C@H](C)[C@@H]1NC(=O)[C@H](CCCN=C(N)N)NC(=O)[C@H](CC(=O)O)NC(=O)[C@H]([C@@H](C)CC)NC(=O)[C@H](CCCN=C(N)N)NC(=O)[C@@H](NC(=O)CNC(=O)[C@H](Cc2ccccc2)NC(=O)CNC(=O)[C@H](CO)NC(=O)[C@@H](N)CO)CSSC[C@@H](C(=O)NCC(=O)N[C@@H](CC(C)C)C(=O)NCC(=O)NCC(=O)N[C@@H](CC(N)=O)C(=O)N[C@@H](CO)C(=O)N[C@@H](Cc2ccccc2)C(=O)N[C@@H](CCCN=C(N)N)C(N)=O)NC(=O)[C@H](CCC(N)=O)NC(=O)[C@H](C)NC(=O)CNC1=O (H-SSGFGCRIDRIGAQCGLGGNSFR-NH2; disulfide 6-15)
0.81	1120	0.00072		CC[C@H](C)[C@@H]1NC(=O)[C@H](CCCN=C(N)N)NC(=O)[C@H](CC(=O)O)NC(=O)[C@H]([C@@H](C)CC)NC(=O)[C@H](CCCN=C(N)N)NC(=O)[C@@H](NC(=O)CNC(=O)[C@H](Cc2ccccc2)NC(=O)CNC(=O)[C@H](CO)NC(=O)[C@@H](N)CO)CSSC[C@@H](C(=O)N[C@@H](CC(C)C)C(=O)NCC(=O)NCC(=O)N[C@@H](CC(N)=O)C(=O)N[C@@H](CO)C(=O)N[C@@H](Cc2ccccc2)C(=O)N[C@@H](CCCN=C(N)N)C(N)=O)NC(=O)[C@H](CO)NC(=O)[C@H](CCC(N)=O)NC(=O)[C@H](C)NC(=O)CNC1=O (H-SSGFGCRIDRIGAQSCLGGNSFR-NH2; disulfide 6-16)
0.44	293	0.0015		CC[C@H](C)[C@@H]1NC(=O)[C@H](CCCN=C(N)N)NC(=O)[C@H](CC(=O)O)NC(=O)[C@H]([C@@H](C)CC)NC(=O)[C@H](CCCN=C(N)N)NC(=O)[C@@H](NC(=O)CNC(=O)[C@H](Cc2ccccc2)NC(=O)[C@H](CO)NC(=O)[C@H](CO)NC(=O)[C@@H](N)CO)CSSC[C@@H](C(=O)NCC(=O)N[C@@H](CC(C)C)C(=O)NCC(=O)N[C@@H](CO)C(=O)N[C@@H](CC(N)=O)C(=O)N[C@@H](CO)C(=O)N[C@@H](Cc2ccccc2)C(=O)N[C@@H](CCCN=C(N)N)C(N)=O)NC(=O)[C@H](CCC(N)=O)NC(=O)[C@H](C)NC(=O)CNC1=O (H-SSSFGCRIDRIGAQCGLGSNSFR-NH2; disulfide 6-15)
0.26	286	0.00091		CCC[C@H](NC(=O)CNC(=O)[C@H](CC(C)C)NC(=O)CNC(=O)[C@@H]1CSSC[C@H](NC(=O)CNC(=O)[C@H](Cc2ccccc2)NC(=O)[C@H](CCC)NC(=O)[C@H](CO)NC(=O)[C@@H](N)CO)C(=O)N[C@@H](CCCN=C(N)N)C(=O)N[C@@H]([C@@H](C)CC)C(=O)N[C@@H](CC(=O)O)C(=O)N[C@@H](CCCN=C(N)N)C(=O)N[C@@H]([C@@H](C)CC)C(=O)NCC(=O)N[C@@H](C)C(=O)N[C@@H](CCC(N)=O)C(=O)N1)C(=O)N[C@@H](CC(N)=O)C(=O)N[C@@H](CO)C(=O)N[C@@H](Cc1ccccc1)C(=O)N[C@@H](CCCN=C(N)N)C(N)=O (H-SS[Nva]FGCRIDRIGAQCGLG[Nva]NSFR-NH2; disulfide 6-15)

Compound	Relative potency [1]	Ratio [2]	Relative potency (Oryctolagus cuniculus)	Ki [3] [nM]
CC[C@H](C)[C@@H]1NC(=O)[C@H](CCCN=C(N)N)NC(=O)[C@H](CC(=O)O)NC(=O)[C@H]([C@@H](C)CC)NC(=O)[C@H](CCCN=C(N)N)NC(=O)CNC(=O)CNC(=O)[C@H](Cc2ccccc2)NC(=O)C(C)NC(=O)[C@@H](NC(=O)[C@@H](N)CO)CSSC[C@@H](C(=O)N[C@@H](CO)C(=O)N[C@@H](Cc2ccccc2)C(=O)N[C@@H](CCCN=C(N)N)C(N)=O)NC(=O)C(C)NC(=O)CNC(=O)[C@H](CC(C)C)NC(=O)CNC(=O)[C@H](CO)NC(=O)[C@H](CCC(N)=O)NC(=O)[C@H](C)NC(=O)CNC1=O (some centres undefined) (H-SC[ξA]FGGRIDRIGAQSGLG[ξA]CSFR-NH2; disulfide 2-20)	1.3	464	0.0028	
CC[C@H](C)[C@@H]1NC(=O)[C@H](CCCN=C(N)N)NC(=O)[C@H](CC(=O)O)NC(=O)[C@H]([C@@H](C)CC)NC(=O)[C@H](CCCN=C(N)N)NC(=O)CNC(=O)CNC(=O)[C@H](Cc2ccccc2)NC(=O)[C@@H](NC(=O)[C@H](CO)NC(=O)[C@@H](N)CO)CSSC[C@@H](C(=O)N[C@@H](CSC)C(=O)N[C@@H](CC(N)=O)C(=O)N[C@@H](CO)C(=O)N[C@@H](Cc2ccccc2)C(=O)N[C@@H](CCCN=C(N)N)C(N)=O)NC(=O)[C@H](CC(C)C)NC(=O)CNC(=O)[C@H](CO)NC(=O)[C@H](CCC(N)=O)NC(=O)[C@H](C)NC(=O)CNC1=O (H-SSCFGGRIDRIGAQSGLCC(Me)NSFR-NH2; disulfide 3-18)	1.3	32	0.041	
CC[C@H](C)[C@@H]1NC(=O)[C@H](CCCN=C(N)N)NC(=O)[C@H](CC(=O)O)NC(=O)[C@H]([C@@H](C)CC)NC(=O)[C@H](CCCN=C(N)N)NC(=O)CNC(=O)CNC(=O)[C@H](Cc2ccccc2)NC(=O)[C@@H](NC(=O)[C@H](CO)NC(=O)[C@@H](N)CO)CSSC[C@@H](C(=O)N[C@@H](CO)C(=O)N[C@@H](CC(N)=O)C(=O)N[C@@H](CO)C(=O)N[C@@H](Cc2ccccc2)C(=O)N[C@@H](CCCN=C(N)N)C(N)=O)NC(=O)[C@H](CC(C)C)NC(=O)CNC(=O)[C@H](CO)NC(=O)[C@H](CCC(N)=O)NC(=O)[C@H](C)NC(=O)CNC1=O (H-SSCFGGRIDRIGAQSGLCSNSFR-NH2; disulfide 3-18)	1.3	23	0.056	
CCC[C@H](NC(=O)[C@@H]1CSSC[C@H](NC(=O)[C@H](CO)NC(=O)[C@@H](N)CO)C(=O)N[C@@H](Cc2ccccc2)C(=O)NCC(=O)NCC(=O)N[C@@H](CCCN=C(N)N)C(=O)N[C@@H]([C@@H](C)CC)C(=O)N[C@@H](CC(=O)O)C(=O)N[C@@H](CCCN=C(N)N)C(=O)N[C@@H]([C@@H](C)CC)C(=O)NCC(=O)N[C@@H](C)C(=O)N[C@@H](CCC(N)=O)C(=O)N[C@@H](CO)C(=O)NCC(=O)N[C@@H](CC(C)C)C(=O)N1)C(=O)N[C@@H](CC(N)=O)C(=O)N[C@@H](CO)C(=O)N[C@@H](Cc1ccccc1)C(=O)N[C@@H](CCCN=C(N)N)C(N)=O (H-SSCFGGRIDRIGAQSGLC[Nva]NSFR-NH2; disulfide 3-18)	0.63	13	0.047	
CC[C@H](C)[C@@H]1NC(=O)[C@H](CCCN=C(N)N)NC(=O)[C@H](CC(=O)O)NC(=O)[C@H]([C@@H](C)CC)NC(=O)[C@H](CCCN=C(N)N)NC(=O)CNC(=O)CNC(=O)[C@H](Cc2ccccc2)NC(=O)[C@@H](NC(=O)[C@H](CO)NC(=O)[C@@H](N)CO)CSSC[C@@H](C(=O)NC(C)C(=O)N[C@@H](CC(N)=O)C(=O)N[C@@H](CO)C(=O)N[C@@H](Cc2ccccc2)C(=O)N[C@@H](CCCN=C(N)N)C(N)=O)NC(=O)[C@H](CC(C)C)NC(=O)CNC(=O)[C@H](CO)NC(=O)[C@H](CCC(N)=O)NC(=O)[C@H](C)NC(=O)CNC1=O (some centres undefined) (H-SSCFGGRIDRIGAQSGLC[ξA]NSFR-NH2; disulfide 3-18)	0.94	6	0.16	

— ChEMBL document CHEMBL1124687, “Analogues of atriopeptin(103-125)amide having high binding selectivity” (J Med Chem, 1989)
